Measured values as given in ChEMBL document CHEMBL4342493, “Design and Optimization of 3'-(Imidazo[1,2-a]pyrazin-3-yl)-[1,1'-biphenyl]-3-carboxamides as Selective DDR1 Inhibitors” (ACS Med Chem Lett, 2020).

How the values were obtained:
[1] = target: Epithelial discoidin domain-containing receptor 1 (Homo sapiens, UniProt Q08345); test: Inhibition of recombinant human GST-tagged DDR1 catalytic domain (440 to 876 residues) expressed in baculovirus expression system using Fluorescein-poly GAT as substrate incubated for 1 hr in presence of ATP by LanthaScreen Eu kinase assay
Epithelial discoidin domain-containing receptor 1, sequence (Q08345 whole entry, the tested form may be a part): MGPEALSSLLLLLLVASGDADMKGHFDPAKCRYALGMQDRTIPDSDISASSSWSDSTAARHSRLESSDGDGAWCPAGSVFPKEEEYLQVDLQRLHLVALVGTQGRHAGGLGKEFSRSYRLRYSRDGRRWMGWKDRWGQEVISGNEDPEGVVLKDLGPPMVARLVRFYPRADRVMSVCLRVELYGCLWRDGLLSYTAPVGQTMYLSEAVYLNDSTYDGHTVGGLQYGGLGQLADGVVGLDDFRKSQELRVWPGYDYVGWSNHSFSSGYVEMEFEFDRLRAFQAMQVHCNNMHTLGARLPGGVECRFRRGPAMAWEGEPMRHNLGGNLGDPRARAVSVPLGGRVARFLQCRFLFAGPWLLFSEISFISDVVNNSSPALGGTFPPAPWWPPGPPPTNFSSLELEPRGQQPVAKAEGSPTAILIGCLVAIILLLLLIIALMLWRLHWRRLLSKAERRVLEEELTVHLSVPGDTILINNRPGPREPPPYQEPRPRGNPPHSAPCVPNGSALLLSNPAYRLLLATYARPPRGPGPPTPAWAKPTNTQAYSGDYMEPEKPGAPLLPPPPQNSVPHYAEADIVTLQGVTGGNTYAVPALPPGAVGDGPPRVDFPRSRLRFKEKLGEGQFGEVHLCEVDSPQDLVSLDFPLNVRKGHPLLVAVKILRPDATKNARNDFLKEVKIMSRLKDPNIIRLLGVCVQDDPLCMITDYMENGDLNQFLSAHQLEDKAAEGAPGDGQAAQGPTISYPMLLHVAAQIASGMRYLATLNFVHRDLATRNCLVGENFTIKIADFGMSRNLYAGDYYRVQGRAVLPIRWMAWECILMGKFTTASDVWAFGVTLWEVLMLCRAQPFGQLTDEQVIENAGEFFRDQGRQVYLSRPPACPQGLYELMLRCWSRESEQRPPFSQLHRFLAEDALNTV

[2] = target: T1, Discoidin domain-containing receptor 2 (Homo sapiens, UniProt Q16832); test: Inhibition of recombinant human GST-tagged DDR2 cytoplasmic domain (427 to 855 residues) expressed in baculovirus expression system using Fluorescein-poly GAT as substrate incubated for 1 hr in presence of ATP by LanthaScreen Eu kinase assay
T1 sequence (Q16832 whole entry): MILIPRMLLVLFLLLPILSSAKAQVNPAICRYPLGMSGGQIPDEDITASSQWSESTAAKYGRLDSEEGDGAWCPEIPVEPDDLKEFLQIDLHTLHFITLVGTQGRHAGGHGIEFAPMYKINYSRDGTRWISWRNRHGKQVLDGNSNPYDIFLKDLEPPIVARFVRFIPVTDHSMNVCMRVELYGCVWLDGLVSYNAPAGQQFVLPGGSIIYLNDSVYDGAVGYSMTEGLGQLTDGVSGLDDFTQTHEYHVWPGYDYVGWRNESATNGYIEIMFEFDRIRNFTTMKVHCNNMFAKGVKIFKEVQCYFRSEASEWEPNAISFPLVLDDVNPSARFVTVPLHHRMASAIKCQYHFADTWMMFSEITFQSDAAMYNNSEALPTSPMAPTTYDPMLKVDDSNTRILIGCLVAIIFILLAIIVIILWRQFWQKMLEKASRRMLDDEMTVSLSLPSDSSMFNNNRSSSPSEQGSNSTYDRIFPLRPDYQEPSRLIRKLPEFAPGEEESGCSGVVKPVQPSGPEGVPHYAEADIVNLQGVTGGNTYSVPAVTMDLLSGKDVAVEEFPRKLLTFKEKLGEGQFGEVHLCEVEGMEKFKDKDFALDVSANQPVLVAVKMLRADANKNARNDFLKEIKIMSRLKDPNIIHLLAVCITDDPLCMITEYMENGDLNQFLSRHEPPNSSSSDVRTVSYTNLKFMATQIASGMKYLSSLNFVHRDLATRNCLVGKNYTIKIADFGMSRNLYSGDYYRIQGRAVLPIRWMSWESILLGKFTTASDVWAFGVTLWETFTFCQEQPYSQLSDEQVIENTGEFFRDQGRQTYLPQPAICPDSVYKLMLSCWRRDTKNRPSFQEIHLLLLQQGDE
Summary of the method: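 LanthaScreen Eu kinase assay for DDR2; IC50 values are means of three independent experiments, variations <20%.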

Bcr/Abl fusion protein = Bcr/Abl fusion protein (Homo sapiens, UniProt P00519); test: Inhibition of human recombinant full length His-tagged Bcr-Abl expressed in baculovirus expression system using tyrosine-2 peptide as substrate after 1 hr in presence of […] ATP by FRET based Z'-LYTE assay
Bcr/Abl fusion protein, sequence (P00519 whole entry, the tested form may be a part): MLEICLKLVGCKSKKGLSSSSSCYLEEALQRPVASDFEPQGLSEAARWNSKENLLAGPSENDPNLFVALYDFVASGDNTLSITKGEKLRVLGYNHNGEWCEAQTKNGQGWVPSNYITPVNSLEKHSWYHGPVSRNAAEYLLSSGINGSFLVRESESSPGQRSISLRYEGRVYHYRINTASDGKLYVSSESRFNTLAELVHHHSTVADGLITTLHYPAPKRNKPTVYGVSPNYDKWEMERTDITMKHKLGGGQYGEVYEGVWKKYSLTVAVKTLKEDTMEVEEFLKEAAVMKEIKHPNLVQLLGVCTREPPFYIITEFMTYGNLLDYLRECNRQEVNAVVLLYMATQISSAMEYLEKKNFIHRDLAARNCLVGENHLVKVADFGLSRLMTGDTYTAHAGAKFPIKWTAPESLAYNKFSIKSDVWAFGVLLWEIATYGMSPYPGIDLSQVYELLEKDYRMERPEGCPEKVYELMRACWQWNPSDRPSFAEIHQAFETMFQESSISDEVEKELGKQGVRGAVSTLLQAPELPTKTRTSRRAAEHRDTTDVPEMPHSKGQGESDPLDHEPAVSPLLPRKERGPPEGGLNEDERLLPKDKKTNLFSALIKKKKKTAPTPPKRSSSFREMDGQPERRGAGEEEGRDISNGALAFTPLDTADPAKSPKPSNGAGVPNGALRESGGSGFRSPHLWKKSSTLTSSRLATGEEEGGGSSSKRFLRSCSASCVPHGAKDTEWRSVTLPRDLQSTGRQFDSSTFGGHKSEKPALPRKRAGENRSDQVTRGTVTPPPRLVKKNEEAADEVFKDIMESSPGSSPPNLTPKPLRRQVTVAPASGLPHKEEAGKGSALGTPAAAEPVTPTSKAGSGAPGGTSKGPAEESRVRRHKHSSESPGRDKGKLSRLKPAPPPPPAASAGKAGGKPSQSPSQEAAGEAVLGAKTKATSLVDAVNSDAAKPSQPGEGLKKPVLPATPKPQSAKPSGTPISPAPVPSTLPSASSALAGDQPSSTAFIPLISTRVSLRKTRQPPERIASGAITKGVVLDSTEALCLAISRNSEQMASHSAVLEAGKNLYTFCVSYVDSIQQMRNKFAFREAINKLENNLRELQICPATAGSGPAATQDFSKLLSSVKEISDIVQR
Bcr/Abl fusion protein, sequence (P11274 whole entry, further chain, the tested form may be a part): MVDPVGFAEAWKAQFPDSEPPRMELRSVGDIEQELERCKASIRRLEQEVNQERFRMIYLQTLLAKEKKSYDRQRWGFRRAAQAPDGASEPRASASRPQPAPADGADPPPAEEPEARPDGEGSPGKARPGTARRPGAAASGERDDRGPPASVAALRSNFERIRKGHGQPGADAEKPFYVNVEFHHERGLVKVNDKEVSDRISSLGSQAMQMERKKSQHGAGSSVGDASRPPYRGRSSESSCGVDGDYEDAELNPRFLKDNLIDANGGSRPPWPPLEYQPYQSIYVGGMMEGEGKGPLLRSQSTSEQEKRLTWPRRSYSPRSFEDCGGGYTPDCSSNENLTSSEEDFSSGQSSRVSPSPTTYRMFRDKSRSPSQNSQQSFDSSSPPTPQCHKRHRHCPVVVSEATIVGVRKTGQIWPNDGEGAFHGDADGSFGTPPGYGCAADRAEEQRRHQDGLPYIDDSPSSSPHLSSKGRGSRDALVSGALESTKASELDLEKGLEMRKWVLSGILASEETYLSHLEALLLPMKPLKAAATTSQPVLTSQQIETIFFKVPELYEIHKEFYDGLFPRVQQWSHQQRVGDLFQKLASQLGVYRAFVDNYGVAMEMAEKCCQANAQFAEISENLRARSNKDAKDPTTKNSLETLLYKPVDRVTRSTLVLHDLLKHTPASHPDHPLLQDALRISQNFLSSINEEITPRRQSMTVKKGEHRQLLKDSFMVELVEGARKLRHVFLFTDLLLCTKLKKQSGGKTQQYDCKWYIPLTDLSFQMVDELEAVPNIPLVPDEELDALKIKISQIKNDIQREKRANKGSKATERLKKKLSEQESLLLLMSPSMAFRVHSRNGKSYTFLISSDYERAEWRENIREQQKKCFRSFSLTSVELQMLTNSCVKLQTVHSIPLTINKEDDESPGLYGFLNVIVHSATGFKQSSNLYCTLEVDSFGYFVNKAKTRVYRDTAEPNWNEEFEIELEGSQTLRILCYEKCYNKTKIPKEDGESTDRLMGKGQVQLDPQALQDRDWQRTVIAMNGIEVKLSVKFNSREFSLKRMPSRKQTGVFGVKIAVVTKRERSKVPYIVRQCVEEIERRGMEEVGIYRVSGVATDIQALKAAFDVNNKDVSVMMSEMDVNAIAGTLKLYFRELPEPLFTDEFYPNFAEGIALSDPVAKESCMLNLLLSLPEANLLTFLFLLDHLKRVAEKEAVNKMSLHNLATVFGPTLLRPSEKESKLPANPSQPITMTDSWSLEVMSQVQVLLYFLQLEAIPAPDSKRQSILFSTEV
Summary of the method: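 FRET-based Z′-Lyte kinase assay for Bcr-Abl; IC50 values are means of three independent experiments, variations <20%.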

[3] = target: Mast/stem cell growth factor receptor Kit (Homo sapiens, UniProt P10721); test: Inhibition of human recombinant His-tagged c-Kit cytoplasmic domain (544 to 976 residues) expressed in baculovirus expression system using Ser/Thr 6 peptide as substrate after 1 hr in presence of 300 uM ATP by FRET based Z'-LYTE assay
Mast/stem cell growth factor receptor Kit, sequence (P10721 whole entry, the tested form may be a part): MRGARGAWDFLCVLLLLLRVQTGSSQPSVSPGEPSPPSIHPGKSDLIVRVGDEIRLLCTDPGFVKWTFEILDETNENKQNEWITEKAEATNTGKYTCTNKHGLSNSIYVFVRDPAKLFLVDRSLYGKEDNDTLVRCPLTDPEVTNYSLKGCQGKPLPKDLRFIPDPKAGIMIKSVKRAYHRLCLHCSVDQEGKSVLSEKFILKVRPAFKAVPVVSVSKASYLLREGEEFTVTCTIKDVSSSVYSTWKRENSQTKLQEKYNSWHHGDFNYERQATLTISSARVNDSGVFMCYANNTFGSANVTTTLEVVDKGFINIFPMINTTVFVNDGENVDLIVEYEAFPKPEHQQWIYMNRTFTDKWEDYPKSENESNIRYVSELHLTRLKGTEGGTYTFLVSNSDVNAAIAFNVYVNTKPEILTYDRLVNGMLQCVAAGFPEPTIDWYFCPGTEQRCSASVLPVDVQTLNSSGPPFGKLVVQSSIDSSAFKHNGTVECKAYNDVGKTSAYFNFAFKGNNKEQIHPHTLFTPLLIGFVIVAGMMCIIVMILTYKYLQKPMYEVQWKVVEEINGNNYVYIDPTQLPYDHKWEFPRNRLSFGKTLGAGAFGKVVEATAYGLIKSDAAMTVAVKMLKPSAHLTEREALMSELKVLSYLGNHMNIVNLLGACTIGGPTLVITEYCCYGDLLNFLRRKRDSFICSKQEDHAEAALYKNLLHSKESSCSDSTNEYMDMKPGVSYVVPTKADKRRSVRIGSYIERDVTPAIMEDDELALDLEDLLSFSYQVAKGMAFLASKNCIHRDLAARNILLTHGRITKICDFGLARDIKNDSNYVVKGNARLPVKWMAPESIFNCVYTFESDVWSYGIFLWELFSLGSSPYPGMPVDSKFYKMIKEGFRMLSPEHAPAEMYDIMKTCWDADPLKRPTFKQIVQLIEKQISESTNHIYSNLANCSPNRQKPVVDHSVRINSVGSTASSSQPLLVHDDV

Q: `CCc1ccc(C(=O)Nc2cccc(C(F)(F)F)c2)cc1-c1cc(-c2cnc3cnccn23)ccc1C` was tested. Which IC50 [1] did it give?
A: 0.0637 µM

Q: What about the IC50 [2] of the same compound?
A: 0.61 µM

Q: And the IC50 (Bcr/Abl fusion protein)?
A: 1.45 µM

Q: What about the IC50 [3] of the same compound?
A: > 10 µM

Q: Which results are given for `CCc1ccc(C(=O)Nc2cccc(C(F)(F)F)c2)cc1-c1cc(-c2cnc3cnccn23)cc(C(C)C)c1`?
A: IC50 [1]: 0.0669 µM; IC50 [2]: 2.63 µM; IC50 (Bcr/Abl fusion protein): > 10 µM; IC50 [3]: > 10 µM

Q: What does the source list for `CCc1ccc(C(=O)Nc2cc(CN3CCN(C)CC3)cc(C(F)(F)F)c2)cc1-c1cccc(-c2cnc3cnccn23)c1`?
A: IC50 [1]: 0.0087 to 0.0096 µM; IC50 [2]: 0.0661 µM; IC50 (Bcr/Abl fusion protein): 0.437 µM; IC50 [3]: 0.62 µM

Q: `CCc1ccc(C(=O)Nc2cccc(C(F)(F)F)c2)cc1-c1cc(Cl)cc(-c2cnc3cnccn23)c1` was tested. Which IC50 [1] did it give?
A: 0.0213 µM

Q: What about the IC50 [2] of the same compound?
A: 1.08 µM

Q: What about the IC50 (Bcr/Abl fusion protein) of the same compound?
A: > 10 µM

Q: And the IC50 [3]?
A: 8.41 µM

Q: What does the source list for `CCc1ccc(C(=O)Nc2cccc(C(F)(F)F)c2)cc1-c1cc(OC)cc(-c2cnc3cnccn23)c1`?
A: IC50 [1]: 0.0165 µM; IC50 [2]: 1.02 µM; IC50 (Bcr/Abl fusion protein): 3.7 µM; IC50 [3]: 4.99 µM

Q: With `CC(C)c1ccc(C(=O)Nc2cccc(C(F)(F)F)c2)cc1-c1cccc(-c2cnc3cnccn23)c1` as the compound, how does the IC50 [1] read?
A: 1.26 µM

Q: And the IC50 [2]?
A: > 10 µM

Q: What about the IC50 (Bcr/Abl fusion protein) of the same compound?
A: > 10 µM

Q: What about the IC50 [3] of the same compound?
A: 1.69 µM

Q: For `CCc1ccc(C(=O)Nc2cccc(C(F)(F)F)c2)cc1-c1cc(F)cc(-c2cnc3cnccn23)c1`, which IC50 [1] is on record?
A: 0.0303 µM

Q: What about the IC50 [2] of the same compound?
A: 1.33 µM

Q: And the IC50 (Bcr/Abl fusion protein)?
A: 5.34 µM

Q: And the IC50 [3]?
A: 6.59 µM

Q: With `CCc1cc(-c2cc(C(=O)Nc3cccc(C(F)(F)F)c3)ccc2CC)cc(-c2cnc3cnccn23)c1` as the compound, how does the IC50 [1] read?
A: 0.0423 µM

Q: And the IC50 [2]?
A: 3.23 µM

Q: And the IC50 (Bcr/Abl fusion protein)?
A: > 10 µM

Q: And the IC50 [3]?
A: > 10 µM

Q: Which results are given for `CCc1ccc(C(=O)Nc2cccc(C(F)(F)F)c2)cc1-c1cc(C)cc(-c2cnc3cnccn23)c1`?
A: IC50 [1]: 0.0225 µM; IC50 [2]: 1.73 µM; IC50 (Bcr/Abl fusion protein): > 10 µM; IC50 [3]: > 10 µM

Q: With `CCc1ccc(C(=O)Nc2cccc(C(F)(F)F)c2)cc1-c1cccc(-c2cnc3cnccn23)c1` as the compound, how does the IC50 [1] read?
A: 0.0104 µM

Q: And the IC50 [2]?
A: 0.725 µM

Q: And the IC50 (Bcr/Abl fusion protein)?
A: 2.22 µM

Q: And the IC50 [3]?
A: 2.92 µM

Q: What does the source list for `CCc1ccc(C(=O)Nc2cc(CN3CCN(C)CC3)cc(C(F)(F)F)c2)cc1-c1cccc(-c2cnc3ccnn3c2)c1`?
A: IC50 [1]: 0.359 µM; IC50 [2]: 0.197 µM; IC50 (Bcr/Abl fusion protein): > 10 µM; IC50 [3]: > 10 µM

Q: For `CCc1ccc(C(=O)Nc2ccc(C(F)(F)F)cc2)cc1-c1cccc(-c2cnc3cnccn23)c1`, which IC50 [1] is on record?
A: 1.3 µM

Q: What about the IC50 [2] of the same compound?
A: > 10 µM

Q: What about the IC50 (Bcr/Abl fusion protein) of the same compound?
A: 4.99 µM

Q: What about the IC50 [3] of the same compound?
A: 3.98 µM

Q: For `CCc1ccc(C(=O)Nc2cccc(C(F)(F)F)c2)cc1-c1cc(C#N)cc(-c2cnc3cnccn23)c1`, which IC50 [1] is on record?
A: 0.0156 µM

Q: And the IC50 [2]?
A: 0.947 µM

Q: And the IC50 (Bcr/Abl fusion protein)?
A: 5.64 µM

Q: What about the IC50 [3] of the same compound?
A: 3.72 µM

Q: Which results are given for `CCc1ccc(C(=O)Nc2cccc(CN3CCN(C)CC3)c2)cc1-c1cccc(-c2cnc3cnccn23)c1`?
A: IC50 [1]: 0.357 µM; IC50 [2]: > 10 µM; IC50 (Bcr/Abl fusion protein): 0.989 µM; IC50 [3]: 4.93 µM

Q: With `CCc1ccc(C(=O)Nc2cccc(C(F)(F)F)c2)cc1-c1cc(-c2cnc3cnccn23)cc(C(C)(C)C)c1` as the compound, how does the IC50 [1] read?
A: 0.092 µM

Q: What about the IC50 [2] of the same compound?
A: > 10 µM

Q: What about the IC50 (Bcr/Abl fusion protein) of the same compound?
A: > 10 µM

Q: And the IC50 [3]?
A: > 10 µM

Q: Which IC50 [1] does the source give for `CCc1ccc(C(=O)Nc2cccc(C(F)(F)F)c2)cc1-c1cccc(-c2cnc3cnccn23)c1C` here?
A: 0.0301 µM

Q: What about the IC50 [2] of the same compound?
A: 0.663 µM

Q: What about the IC50 (Bcr/Abl fusion protein) of the same compound?
A: 1.81 µM

Q: And the IC50 [3]?
A: 5.98 µM

Q: Which results are given for `CCc1ccc(C(=O)Nc2cccc(C(F)(F)F)c2F)cc1-c1cc(C)cc(-c2cnc3cnccn23)c1`?
A: IC50 [1]: 0.0738 µM; IC50 [2]: > 5 µM; IC50 (Bcr/Abl fusion protein): > 10 µM; IC50 [3]: > 10 µM

Q: For `CCc1ccc(C(=O)Nc2ccccc2C(F)(F)F)cc1-c1cccc(-c2cnc3cnccn23)c1`, which IC50 [1] is on record?
A: 4.88 µM

Q: And the IC50 [2]?
A: > 10 µM

Q: And the IC50 (Bcr/Abl fusion protein)?
A: > 10 µM

Q: What about the IC50 [3] of the same compound?
A: > 10 µM

Q: How did the IC50 [3] turn out when `CCc1ccc(C(=O)Nc2cc(CN3CCN(C)CC3)cc(C(F)(F)F)c2)cc1C#Cc1cnc2ccnn2c1` was run?
A: > 10 µM

Q: `CCc1ccc(C(=O)Nc2cccc(C(F)(F)F)c2)cc1-c1ccc(C)c(-c2cnc3cnccn23)c1` was tested. Which IC50 [1] did it give?
A: 0.108 µM

Q: What about the IC50 [2] of the same compound?
A: > 10 µM

Q: And the IC50 (Bcr/Abl fusion protein)?
A: > 10 µM

Q: What about the IC50 [3] of the same compound?
A: > 10 µM

Q: Which results are given for `CCc1ccc(C(=O)Nc2cc(C(F)(F)F)ccc2F)cc1-c1cc(C)cc(-c2cnc3cnccn23)c1`?
A: IC50 [1]: 0.0365 µM; IC50 [2]: > 5 µM; IC50 (Bcr/Abl fusion protein): > 10 µM; IC50 [3]: > 10 µM

Q: Which IC50 [1] does the source give for `CCc1ccc(C(=O)Nc2ccccc2)cc1-c1cccc(-c2cnc3cnccn23)c1` here?
A: 4.85 µM

Q: And the IC50 [2]?
A: > 10 µM

Q: And the IC50 (Bcr/Abl fusion protein)?
A: 5.12 µM

Q: What about the IC50 [3] of the same compound?
A: 8.99 µM

Q: `Cc1ccc(C(=O)Nc2cccc(C(F)(F)F)c2)cc1-c1cccc(-c2cnc3cnccn23)c1` was tested. Which IC50 [1] did it give?
A: 0.0092 µM

Q: And the IC50 [2]?
A: 0.135 µM

Q: What about the IC50 (Bcr/Abl fusion protein) of the same compound?
A: 0.237 µM

Q: And the IC50 [3]?
A: 0.0724 µM

Q: How did the IC50 [1] turn out when `CCc1ccc(C(=O)Nc2ccc(F)c(C(F)(F)F)c2)cc1-c1cc(C)cc(-c2cnc3cnccn23)c1` was run?
A: 0.0556 µM

Q: And the IC50 [2]?
A: > 5 µM

Q: What about the IC50 (Bcr/Abl fusion protein) of the same compound?
A: > 10 µM

Q: And the IC50 [3]?
A: > 10 µM
